A selection: hits, their analogues and other compounds. The true share with any hit is near 1.8%.
Statin myotox sup: suppressors of statin myotoxicity in C2C12 myotubes, primary screen, cell-based, single point, plate reader | rescue of ATP level, % at 7.49 µM | 0.78% of 330,000 active | C2C12 myotubes + simvastatin, ATP luminescence, 48 h; scaled: DMSO 0, geranylgeraniol control 100 | AID 602340, 2012;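 active = mean ATP rescue above about 67%, or every replicate alone reaching that limit, limit read from the data, passing the limit was not always enough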;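 note: myotubes were challenged with 10 µM simvastatin during compound exposure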
Mot1-301 SUMO: yeast Mot1-301 growth rescue at high temperature, primary screen, SUMOylation pathway inhibitor project, S. cerevisiae, ATP luminescence, 38.5C. S. cerevisiae Mot1-301 growth rescue; percent above DMSO median, 100 means doubled. growth rescue, % at 18.8 µM. 1% of 320,000 active;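 active = every valid replicate shows activation above 250% relative to neutral control wells; inactive = the rest, any valid replicate at or below 250%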
Cneo AK release: Cryptococcus neoformans cell lysis inducers, primary screen, AK release luminescence, single concentration; AID 651654, 2012; 0.2% of 360,000 active; lysis activity, % at 15 µM; C. neoformans lysis, adenylate kinase release luminescence, 4 h; normalised: neutral wells 0, clomiphene wells 100;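 active = mean lysis activity across replicates of at least 80%, whatever share of replicates individually reach that level; inactive = mean lysis activity below 80%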
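Signal: Adenylate kinase release luminescence | Assay system: Log-phase Cryptococcus neoformans yeast cells | Input: Cells at 5 × 10^6 per mL | Buffer or medium: Fresh YPD growth medium | Compound: Single dose | Schedule: Static 4 h at 37 °C with compound, 1 h detection | Controls: Clomiphene | Read-out: Luminescence rise reflecting yeast cell lysis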
Efflux pump mplx: inhibitors of Candida efflux pumps in yeast, primary screen, S. cerevisiae, Nile Red, multiplex | AID 485275, 2010 | inhibition, % at 10 µM | 0.44% of 330,000 active | S. cerevisiae Candida pump triplex;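 active = plate passing quality check with inhibition over a set limit, or well fluorescence over plate mean plus 4 SD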;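 note: Nile Red retained in pooled yeast measured as flow cytometry median fluorescence; higher means more Nile Red kept so more efflux inhibition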
Hits are given with their value; 0 = inactive; ? = inconclusive; - = no result given; + = active, no number.

SMILES	Statin myotox sup	Mot1-301 SUMO	Cneo AK release	Efflux pump mplx
COc1ccc(C2SCC(=O)N2c2c(C)n(C)n(-c3ccccc3)c2=O)c(OC)c1 (stereo not given)	-	0	0	0
C[C@H]1CN([C@@H](C)CO)C(=O)c2cc(NC(=O)Cc3cn(C)c4ccccc34)ccc2O[C@H]1CN(C)Cc1ccc(C(=O)Nc2ccccc2N)cc1	86	-	0	-
C[C@H]1CN([C@@H](C)CO)C(=O)c2cc(-c3ccc(F)cc3)cnc2O[C@H]1CN(C)C(=O)CN(C)C	0	-	0	-
C[C@H]1CN([C@@H](C)CO)C(=O)c2cccc(NC(=O)C3CCCCC3)c2O[C@@H]1CN(C)S(=O)(=O)c1ccc(Cl)cc1	119.0	-	0	-
C[C@@H](NC(=O)C[C@@H]1CC[C@@H]2[C@H](COC[C@H](O)CN2Cc2cc(F)ccc2F)O1)c1ccccc1	0	-	112	-
Cc1ccc(S(=O)(=O)N(C)C[C@H]2Oc3c(cccc3N(C)C)C(=O)N([C@H](C)CO)C[C@H]2C)cc1	0	-	0	-
CC1CC(=O)C(C(C2=C(O)CC(C)CC2=O)c2ccccc2)=C(O)C1 (stereo not given)	101	-	0	-
O=S(=O)(c1ccc(Cl)cc1)c1snnc1-c1ccccc1	0	307.1	0	0
CC(=O)c1cc(C(=O)NC2CCCc3c2cnn3-c2cc(C)cc(C)c2)[nH]n1 (stereo not given)	0	0	0	0
COc1cc(/C=N/NS(=O)(=O)c2ccc(C)cc2)ccc1OCc1cccc(C(=O)O)c1	0	733	0	0
CC(C)(C)n1nnnc1C(c1cccnc1)N1CCN(c2ccccc2F)CC1 (stereo not given)	120	0	-	0
CC(C)(C)C1C/C(=C/c2ccccn2)C(=O)/C(=C/c2ccccn2)C1 (stereo not given)	116.4	0	0	0
O=C(CCN1CCc2ccccc21)c1ccc2c(c1)OCCO2	115	0	0	0
OCCN(CCCn1c(-c2ccncc2)nc2ccccc21)c1nc(CN2CCCCC2)cs1	66	0	0	0
O=c1cc(-c2ccco2)oc2ccc(Cl)cc12	73	-	0	-
Cc1ccc(CNC(=O)COC(=O)COc2ccc(C#N)cc2)cc1	0	0	0	0
O=c1oc(-c2cccs2)nc2ccc(Cl)cc12	0	0	-	0
COc1ccccc1NC(=O)/C(=C\c1cccnc1)NC(=O)c1ccccc1	0	0	0	0
C[C@@H]1CN([C@@H](C)CO)C(=O)Cc2cc(NC(=O)Cc3cn(C)c4ccccc34)ccc2O[C@H]1CN(C)Cc1ccc(Oc2ccccc2)cc1	76.2	-	0	-
Cc1ccc(S(=O)(=O)N(C)C[C@H]2Oc3c(cccc3N(C)C)C(=O)N([C@@H](C)CO)C[C@H]2C)cc1	0	-	90.4	-
Clc1ccc(CN2CCC(Cc3ccccc3)CC2)cc1	-	0	-	0
Cc1onc(-c2ccccc2)c1C(=O)Nc1ccc2c(c1)OCCO2	0	0	0	0
COc1ccc(C#Cc2ccc3c(c2)O[C@H](CN(C)C(=O)Nc2cccc(OC)c2)[C@H](C)CN([C@H](C)CO)S3(=O)=O)cc1	92	-	0	-
C[C@H](CO)N1C[C@H](C)[C@H](CN(C)Cc2ccc(C(=O)Nc3ccccc3N)cc2)Oc2ccc(NC(=O)Cn3cnnn3)cc2C1=O	100	-	0	-
C[C@H]1CN([C@@H](C)CO)S(=O)(=O)c2ccc(C3=CCCCC3)cc2O[C@@H]1CN(C)Cc1cccc(C(=O)O)c1	0	-	0	-
SMILES	Statin myotox sup	Mot1-301 SUMO	Cneo AK release	Efflux pump mplx
CCCn1c(C)cc(C(=O)COc2ccc(S(=O)(=O)N(CC)CC)cc2[N+](=O)[O-])c1C	0	0	0	0
O=C(NCCOC(=O)c1ccncc1)c1ccccc1	87	0	0	0
COc1ccc(CN(C)C[C@@H]2Oc3ccc(NC(=O)Cc4cn(C)c5ccccc45)cc3CC(=O)N([C@H](C)CO)C[C@H]2C)cc1	80.8	-	0	-
CCc1ccccc1NC(=O)CCN1C(=O)C2CC=CCC2C1=O (stereo not given)	0	0	0	0
CCCOc1cccc(C2C(C(=O)c3cccs3)=C(O)C(=O)N2Cc2cccnc2)c1 (stereo not given)	-	0	0	0
C[C@H](CO)N1C[C@H](C)[C@@H](CN(C)C(=O)Nc2cccc3ccccc23)OCCCC[C@H](C)Oc2ccc(NS(=O)(=O)c3ccc(Cl)cc3)cc2C1=O	?	-	0	-
CCOc1cccc(CNc2ccc(O)cc2)c1OCc1ccc(Cl)cc1Cl	0	0	0	0
COc1ccc(CN(C)C(=O)Cn2ccc(N)nc2=O)cc1OC	0	0	0	0
COc1ccc(S(=O)(=O)Nc2ccc3c(c2)C(=O)N([C@@H](C)CO)C[C@@H](C)[C@@H](CN(C)S(=O)(=O)c2ccc(F)cc2)OCCCC[C@H](C)O3)cc1	151	-	0	-
O=S(=O)(Cc1ccc(Cl)cc1)c1ncc(CO)n1Cc1ccccc1	0	+	0	0
C[C@H]1CN([C@@H](C)CO)C(=O)c2cc(NC(=O)Cn3cnnn3)ccc2O[C@@H]1CN(C)Cc1ccc(C(=O)Nc2ccccc2N)cc1	0	-	0	-
COc1ccccc1C(C[N+](=O)[O-])c1c(N)n(C)c(=O)n(C)c1=O (stereo not given)	-	594	0	0
C=CCn1nnnc1SCC(=O)Nc1ccccc1C(=O)OC	0	0	0	0
C[C@H](CO)N1C[C@H](C)[C@@H](CN(C)S(=O)(=O)c2ccc(Cl)cc2)Oc2c(NC(=O)C3CCCCC3)cccc2C1=O	142.6	-	0	-
O=C1/C(=C/c2ccccc2[N+](=O)[O-])COc2ccccc21	169	0	0	0
Cn1cnnc1SCC(=O)NC(=O)NCc1ccccc1	0	-	0	0
CCOC(=O)c1ccc(NC(=O)N2CCc3ccccc32)cc1	72	0	0	0
CC(C)(C)n1nnnc1C(c1cccnc1)N1CCN(c2ccccc2)CC1 (stereo not given)	0	0	-	0
Cc1csc(SCC(=O)Nc2cccc(S(=O)(=O)N3CCCC3)c2)n1	136	0	0	0
CCCCC(CCCCl)C(=O)Nc1ccccc1 (stereo not given)	-	0	-	0
Cc1sc2nc3ccc(N4CCCCC4)nn3c(=O)c2c1C	112.9	0	0	0
COC(=O)c1cc(COC(=O)CNC(=O)c2ccc(Br)cc2)oc1C	0	0	0	0
COCCNc1nc(Nc2ccc(F)cc2)c2sccc2n1	0	-	0	-
C[C@H]1CCCCO[C@H](CN(C)Cc2ccncc2)[C@@H](C)CN([C@@H](C)CO)C(=O)c2cc(NC(=O)CCCN(C)C)ccc2O1	0	-	98.3	-
COc1nc(OC)nc(N2CCC(NC(=O)C(Cc3cccc(OC)c3OC)NC(C)=O)CC2)n1 (stereo not given)	0	0	0	0
SMILES	Statin myotox sup	Mot1-301 SUMO	Cneo AK release	Efflux pump mplx
Cn1c2ccccc2c(=O)c2c(=O)n(C3CCCCC3)c(-c3ccco3)nc21	-	580	-	0
Cc1ccc(S(=O)(=O)/N=C(/Nc2ccc([N+](=O)[O-])cc2)c2ccccc2)cc1	0	0	0	0
N#Cc1ccc(-c2ccc3c(c2)[C@@H]2[C@@H](CCN2C(=O)Cc2ccccc2)[C@H](CO)N3)cc1	0	-	0	-
CCOC(=O)N1CCN(C(=O)c2c(-c3c(Cl)cccc3Cl)noc2C)CC1	0	0	0	0
COC(=O)C1=C(N)OC2=C(C(=O)CC(C)(C)C2)C1c1ccoc1 (stereo not given)	98	0	0	0
COc1ccc(CCNC(=O)C2CCC(CNc3c(N4CCCC4)c(=O)c3=O)CC2)cc1OC (stereo not given)	86	0	-	0
Cc1ccc(N(CCC(=O)Nc2nnc(C3CC3)s2)S(=O)(=O)c2ccccc2)cc1	-	0	-	10
COc1cccc(CN(C)C(=O)CNC(=O)c2sc3ccccc3c2Cl)c1OC	0	0	0	0
O=C(/C=C/c1ccc(Br)o1)OCc1ccccc1	-	305.3	0	0
CCOc1cc(N2CCOCC2)c(OCC)cc1NC(=O)CN1C(=O)NC2(CCc3ccccc32)C1=O (stereo not given)	89	0	0	0

Screening results (PubChem BioAssay)
